Experimental data published in PubChem BioAssay AID2608 (Broad Institute, 2010).

Each compound was assayed on BJeLR fibroblasts viability, alamar blue fluorescence, 48 h (assay: BJeLR fibroblast killing, alamar blue viability – cell-based, alamar blue fluorescence, 48 h, powder samples, dose response (AID 2608)).
How it was run: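 Material: BJ fibroblasts transformed with hTERT, SV40 LT/ST and HRASV12 | Amount: 1000 cells/well | Medium: DMEM/M199 growth medium supplemented with FBS | Dosing: 2-fold compound dilution series, 0.01–5.33 µg/mL final | Incubation: 48 h exposure, 37 °C, 5% CO2, ~16 h alamar blue | Signal: Alamar blue fluorescence, excitation 544 nm, emission 590 nm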
Compound `COc1ccc(CN(CCC(c2ccccc2)c2ccc(OC(C)C)cc2)C(=O)CCl)cc1OC` (centres undefined) has an EC50 of 642 nM.
`COc1ccc(C(C(=O)NC2CCCCC2)N(C(=O)CCl)c2cccc(Cl)c2)cc1` (centres undefined) showed an EC50 of 171 nM.
For `COc1ccc(N(C(=O)CCl)C(C(=O)NCCc2ccccc2)c2cccs2)cc1` (centres undefined), the EC50 was 217 nM.
For `Cc1ccc(C2CC(c3cccs3)=NN2C(=O)CCl)cc1` (centres undefined), the EC50 was 776 nM.
In the case of `COC(=O)[C@@H]1Cc2c([nH]c3ccccc23)C(C)(C)N1C(=O)CCl`, the EC50 is reported as 475 nM.
With `CCCCCCCN(C(=O)CCl)c1cccc(C)c1` the EC50 was 119 nM.
Work on `COc1cccc(N(C(=O)CCl)C(C(=O)NCCc2ccccc2)c2cccs2)c1` (centres undefined) yielded an EC50 of 168 nM.
`Cc1ccc(N(C(=O)CCl)C(C(=O)NC2CCCCC2)c2cccnc2)cc1C` (centres undefined) gave an EC50 of 160 nM.
With `Nc1nc(CCl)nc(Nc2ccc3ccccc3c2)n1` the EC50 was 85 nM.
`C=CCOc1ccccc1CN(C(=O)CCl)c1ccc2c(c1)OCO2` gave an EC50 of 855 nM.
In the case of `CCOc1ccc(Nc2nc(N)nc(CCl)n2)cc1`, the EC50 is reported as 226 nM.
Work on `COc1ccc(C(C(=O)NC2CCCCC2)N(C(=O)CCl)c2ccc(C)cc2)cc1` (centres undefined) yielded an EC50 of 161 nM.
`COc1ccc(N(C(=O)CCl)C(C(=O)NCCc2ccccc2)c2cccs2)cc1Cl` (centres undefined) was tested, and the EC50 was 26 nM.
For `O=C(CCl)N=c1sccn1Cc1ccccc1Cl`, the EC50 was 149 nM.
